Reference: ChEMBL document CHEMBL1158546, “Discovery of novel and potent leukotriene B4 receptor antagonists. Part 1” (J Med Chem, 2010)
≈ marks a conversion by molar mass, not a printed value. One block for each compound: values may come before it. Calls of active or inactive are those of the source. No cut-off for these calls is given here.

Key:
[1] = molecular target: T1, Cytochrome P450 1A2 (Homo sapiens, UniProt P05177); test: Inhibition of CYP1A2 by fluorescence method; format: ADME
T1 sequence (P05177 whole entry): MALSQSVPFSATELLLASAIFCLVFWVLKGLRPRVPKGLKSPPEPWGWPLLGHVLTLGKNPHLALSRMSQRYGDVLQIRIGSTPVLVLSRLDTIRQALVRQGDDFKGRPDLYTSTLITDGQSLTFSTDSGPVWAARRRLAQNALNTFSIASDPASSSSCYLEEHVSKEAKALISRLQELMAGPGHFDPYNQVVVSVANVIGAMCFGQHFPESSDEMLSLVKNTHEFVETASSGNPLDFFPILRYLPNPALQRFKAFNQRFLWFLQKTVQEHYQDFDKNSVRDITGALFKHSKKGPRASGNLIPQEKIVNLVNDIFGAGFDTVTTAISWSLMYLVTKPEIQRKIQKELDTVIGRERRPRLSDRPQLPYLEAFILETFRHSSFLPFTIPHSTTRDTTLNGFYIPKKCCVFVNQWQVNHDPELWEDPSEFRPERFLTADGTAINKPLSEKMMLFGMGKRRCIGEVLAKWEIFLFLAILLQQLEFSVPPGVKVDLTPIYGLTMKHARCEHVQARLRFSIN
In short: (§1)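 Cytochrome P450 high-throughput panel (1A2, 2D6, 2C9, 2C19, 3A4) using fluorogenic substrates; IC50 reported.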

[2] = Oral bioavailability in Sprague-Dawley rat at 10 mg/kg, po; format: ADME, organism-based; details: in vivo
In short: (§2)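 Rat single-dose PK, n = 3, with oral dosing at 10 mg/kg and intravenous dosing at 2.5 or 5 mg/kg.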

[3] = molecular target: Cytochrome P450 3A4 (Homo sapiens, UniProt P08684); test: Inhibition of CYP3A4 fluorescence method; format: ADME
Cytochrome P450 3A4, sequence (P08684 whole entry): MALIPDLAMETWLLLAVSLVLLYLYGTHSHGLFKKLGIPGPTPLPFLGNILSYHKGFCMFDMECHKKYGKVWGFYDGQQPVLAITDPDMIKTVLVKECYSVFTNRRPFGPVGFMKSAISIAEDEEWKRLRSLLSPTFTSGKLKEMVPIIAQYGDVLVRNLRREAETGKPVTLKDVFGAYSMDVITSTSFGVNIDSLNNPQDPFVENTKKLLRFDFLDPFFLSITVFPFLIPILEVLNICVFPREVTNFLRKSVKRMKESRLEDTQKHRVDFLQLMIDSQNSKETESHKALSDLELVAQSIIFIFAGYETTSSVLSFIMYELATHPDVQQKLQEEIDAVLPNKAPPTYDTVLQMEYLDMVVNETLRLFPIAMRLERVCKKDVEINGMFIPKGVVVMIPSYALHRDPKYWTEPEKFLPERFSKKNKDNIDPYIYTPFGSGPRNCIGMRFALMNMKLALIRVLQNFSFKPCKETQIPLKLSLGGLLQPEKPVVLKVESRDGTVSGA
In short: (§3)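 High-throughput CYP panel covering 1A2, 2D6, 2C9, 2C19 and 3A4, using fluorogenic substrates. IC50 was determined in μM.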

[4] = Volume of distribution at steady state in Sprague-Dawley rat at 2.5 mg/kg, iv; format: ADME, organism-based; parameters: dose 2.5 mg/kg, route intravenous; details: in vivo, read-out: Vdss
[5] = molecular target: Cytochrome P450 2D6 (Homo sapiens, UniProt P10635); test: Inhibition of CYP2D6 fluorescence method; format: ADME; in short: as §3
Cytochrome P450 2D6, sequence (P10635 whole entry): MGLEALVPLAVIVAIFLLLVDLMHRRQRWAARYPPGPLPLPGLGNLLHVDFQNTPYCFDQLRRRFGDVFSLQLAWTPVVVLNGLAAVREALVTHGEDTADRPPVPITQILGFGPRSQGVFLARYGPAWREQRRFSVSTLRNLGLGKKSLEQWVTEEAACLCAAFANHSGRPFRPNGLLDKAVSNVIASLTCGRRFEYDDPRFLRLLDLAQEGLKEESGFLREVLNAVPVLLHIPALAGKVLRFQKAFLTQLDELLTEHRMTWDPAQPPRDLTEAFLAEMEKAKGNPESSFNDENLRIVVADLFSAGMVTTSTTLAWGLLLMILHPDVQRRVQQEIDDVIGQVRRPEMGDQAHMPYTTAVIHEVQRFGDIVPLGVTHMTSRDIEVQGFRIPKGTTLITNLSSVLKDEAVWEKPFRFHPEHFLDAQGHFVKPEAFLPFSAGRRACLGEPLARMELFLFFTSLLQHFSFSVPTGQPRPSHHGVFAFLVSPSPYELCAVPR

[6] = Tmax in Sprague-Dawley rat at 10 mg/kg, po; format: ADME, organism-based; parameters: dose 10 mg/kg, route oral; details: in vivo; in short: as §2
[7] = molecular target: T2, Voltage-gated inwardly rectifying potassium channel KCNH2 (Homo sapiens, UniProt Q12809); test: Inhibition of human ERG expressed in CHO cells assessed as reduction of current amplitude
T2 sequence (Q12809 whole entry): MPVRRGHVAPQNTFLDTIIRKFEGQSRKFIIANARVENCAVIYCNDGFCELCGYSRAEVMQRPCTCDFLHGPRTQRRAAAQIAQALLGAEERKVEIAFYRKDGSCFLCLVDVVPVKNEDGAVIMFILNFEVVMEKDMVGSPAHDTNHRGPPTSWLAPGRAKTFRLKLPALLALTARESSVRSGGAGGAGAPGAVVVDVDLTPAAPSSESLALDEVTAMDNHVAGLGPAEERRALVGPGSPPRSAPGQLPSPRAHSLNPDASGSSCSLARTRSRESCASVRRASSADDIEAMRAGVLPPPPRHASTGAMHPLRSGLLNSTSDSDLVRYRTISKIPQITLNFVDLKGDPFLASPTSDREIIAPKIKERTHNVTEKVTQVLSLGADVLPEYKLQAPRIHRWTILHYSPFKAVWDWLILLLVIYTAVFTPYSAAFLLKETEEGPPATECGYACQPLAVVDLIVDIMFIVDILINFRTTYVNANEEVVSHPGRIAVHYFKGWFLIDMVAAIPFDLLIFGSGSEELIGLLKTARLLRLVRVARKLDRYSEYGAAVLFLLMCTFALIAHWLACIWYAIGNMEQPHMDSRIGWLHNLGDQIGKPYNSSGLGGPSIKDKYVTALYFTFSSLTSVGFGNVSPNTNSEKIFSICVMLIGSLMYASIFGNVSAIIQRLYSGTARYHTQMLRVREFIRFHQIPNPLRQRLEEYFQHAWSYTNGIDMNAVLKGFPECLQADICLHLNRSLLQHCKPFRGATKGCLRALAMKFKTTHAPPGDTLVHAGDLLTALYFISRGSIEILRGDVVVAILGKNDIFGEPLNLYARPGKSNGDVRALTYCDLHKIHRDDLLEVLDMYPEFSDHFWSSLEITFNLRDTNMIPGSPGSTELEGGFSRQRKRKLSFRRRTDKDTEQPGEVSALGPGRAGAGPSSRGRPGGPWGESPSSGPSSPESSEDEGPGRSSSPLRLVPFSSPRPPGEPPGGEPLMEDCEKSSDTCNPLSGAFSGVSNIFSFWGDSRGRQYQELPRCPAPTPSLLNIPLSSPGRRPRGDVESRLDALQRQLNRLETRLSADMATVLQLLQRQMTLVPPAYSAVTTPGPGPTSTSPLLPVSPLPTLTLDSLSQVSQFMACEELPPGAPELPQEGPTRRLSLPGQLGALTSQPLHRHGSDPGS

[8] = tested on: Cynomolgus monkey; test: Antiinflammatory activity against ascaris suum antigen-evoked increase in neutrophils at bronchoalveolar lavage in cynomolgus monkey at 10 mg/kg, po after 1 hr treated before LTB4 challenge; format: functional, organism-based; parameters: dose 10 mg/kg; details: Macaca fascicularis, in the assay text read “before Ascaris suum antigen challenge” for “before LTB4 challenge”
In short: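 Male cynomolgus monkeys (4-10 kg) naturally hypersensitive to Ascaris suum had baseline BAL 24 h before challenge. They were dosed orally with 10 mg/kg in 15% Labrasol in PEG. One hour later, under ketamine/xylazine, they received antigen aerosol for 90 s by endotracheal tube. BAL neutrophil percentage came from 300-cell LeukoStat differentials, with hemocytometer totals. Analysis by two-way ANOVA/Bonferroni; 3-21 animals per group.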

[9] = Solubility of compound in small intestinal contents in the fasted state at pH 6.5; format: ADME
In short: (§4)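 Solubility measured in simulated intestinal fluid at pH 5.0 (fed) or pH 6.5 (fasted), reported in μg/mL.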

[10] = molecular target: T3, Leukotriene B4 receptor 2 (Homo sapiens, UniProt Q9NPC1); test: Antagonist activity at FLAG-tagged human BLT2 receptor expressed in HEK293 cells assessed as inhibition of LTB4-stimulated calcium mobilization preincubated for 10 mins before LTB4 challenge; format: functional, cell-based
T3 sequence (Q9NPC1 whole entry): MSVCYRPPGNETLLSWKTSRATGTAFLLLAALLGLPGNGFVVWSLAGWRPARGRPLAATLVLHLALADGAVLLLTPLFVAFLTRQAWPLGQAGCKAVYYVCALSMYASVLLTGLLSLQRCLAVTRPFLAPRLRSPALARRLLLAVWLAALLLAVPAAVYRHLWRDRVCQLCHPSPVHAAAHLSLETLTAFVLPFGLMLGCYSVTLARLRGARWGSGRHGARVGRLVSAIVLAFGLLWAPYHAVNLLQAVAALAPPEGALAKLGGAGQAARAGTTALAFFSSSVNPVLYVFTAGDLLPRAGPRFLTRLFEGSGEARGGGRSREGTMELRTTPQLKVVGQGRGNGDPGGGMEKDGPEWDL

[11] = molecular target: T2, Voltage-gated inwardly rectifying potassium channel KCNH2; test: Inhibition of human ERG expressed in CHO cells at 3 uM assessed as reduction of current amplitude
[12] = molecular target: Cytochrome P450 2C19 (Homo sapiens, UniProt P33261); test: Inhibition of CYP2C19 fluorescence method; format: ADME; in short: as §1
Cytochrome P450 2C19, sequence (P33261 whole entry): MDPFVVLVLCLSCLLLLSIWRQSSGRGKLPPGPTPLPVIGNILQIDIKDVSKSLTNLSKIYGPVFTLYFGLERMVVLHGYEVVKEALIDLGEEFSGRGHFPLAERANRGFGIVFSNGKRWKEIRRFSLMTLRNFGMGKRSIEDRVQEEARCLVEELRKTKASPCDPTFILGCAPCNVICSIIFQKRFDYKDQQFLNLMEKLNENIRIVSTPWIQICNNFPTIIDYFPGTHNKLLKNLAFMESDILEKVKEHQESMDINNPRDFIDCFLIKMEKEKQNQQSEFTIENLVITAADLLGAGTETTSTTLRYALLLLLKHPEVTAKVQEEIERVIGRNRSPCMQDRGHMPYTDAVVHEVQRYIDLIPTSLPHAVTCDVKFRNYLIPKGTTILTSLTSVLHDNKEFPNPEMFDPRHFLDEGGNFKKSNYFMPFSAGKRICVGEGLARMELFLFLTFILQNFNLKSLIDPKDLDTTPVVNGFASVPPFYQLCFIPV

[13] = Half life in Sprague-Dawley rat at 10 mg/kg, po; format: ADME, organism-based; parameters: dose 10 mg/kg, route oral; details: in vivo; in short: as §2
[14] = molecular target: T4, Leukotriene B4 receptor 1 (Homo sapiens, UniProt Q15722); test: Antagonist activity at BLT1 receptor expressed in human HL60 cells assessed as inhibition of LTB4-stimulated calcium flux after 30 mins; format: functional, cell-based, HL-60; details: read-out: IC50
T4 sequence (Q15722 whole entry): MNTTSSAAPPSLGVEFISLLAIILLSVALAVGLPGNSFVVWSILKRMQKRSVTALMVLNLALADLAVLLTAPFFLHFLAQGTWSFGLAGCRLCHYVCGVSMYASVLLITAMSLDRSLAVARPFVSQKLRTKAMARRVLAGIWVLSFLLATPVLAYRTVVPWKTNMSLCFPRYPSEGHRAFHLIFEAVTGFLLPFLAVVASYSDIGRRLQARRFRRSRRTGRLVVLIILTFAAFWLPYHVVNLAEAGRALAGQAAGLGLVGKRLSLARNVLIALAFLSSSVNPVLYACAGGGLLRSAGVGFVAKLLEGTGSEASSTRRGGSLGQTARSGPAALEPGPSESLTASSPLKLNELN
In short: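 HL-60 cells grown in RPMI-1640 with 20% FBS were plated at 2.0 × 10^5 cells/ml with 1 μM retinoic acid. They were dye-loaded in HBSS/20 mM HEPES/5 mM probenecid (0.05% BSA in the replacement buffer) for 1 h at 37 C. Compound (5 × 10^-11 to 3 × 10^-6 M final) was added for 30 min at room temperature, then 0.5 μM LTB4. Fluorescence was read every 1.5 s for 100 s and peak increase scored as % inhibition versus DMSO control.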

[15] = Clearance in Sprague-Dawley rat at 2.5 mg/kg, iv; format: ADME, organism-based; parameters: dose 2.5 mg/kg, route intravenous; details: in vivo
[16] = tested on: Cavia porcellus; test: Antiinflammatory activity against LTB4-evoked eosinophilic pulmonary inflammation in Hartley guinea pig at 10 mg/kg, po after 1 hr treated before LTB4 challenge; format: functional, organism-based; parameters: dose 10 mg/kg
In short: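 Male Hartley guinea pigs (250-350 g) were dosed orally with 10 mg/kg in 2% Klucel LF/0.1% Tween-80. One hour later they were exposed to 10 μg/mL LTB4 aerosol for 20 min. BAL (3 × 5 mL HBSS) was done 2 h after challenge under pentobarbital. Cells were counted, and differentials of at least 300 cells were taken on Wright-stained cytospins. Analysis by two-way ANOVA/Bonferroni; 4-20 animals per group.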

[17] = molecular target: Cytochrome P450 2C9 (Homo sapiens, UniProt P11712); test: Inhibition of CYP2C9 fluorescence method; format: ADME
Cytochrome P450 2C9, sequence (P11712 whole entry): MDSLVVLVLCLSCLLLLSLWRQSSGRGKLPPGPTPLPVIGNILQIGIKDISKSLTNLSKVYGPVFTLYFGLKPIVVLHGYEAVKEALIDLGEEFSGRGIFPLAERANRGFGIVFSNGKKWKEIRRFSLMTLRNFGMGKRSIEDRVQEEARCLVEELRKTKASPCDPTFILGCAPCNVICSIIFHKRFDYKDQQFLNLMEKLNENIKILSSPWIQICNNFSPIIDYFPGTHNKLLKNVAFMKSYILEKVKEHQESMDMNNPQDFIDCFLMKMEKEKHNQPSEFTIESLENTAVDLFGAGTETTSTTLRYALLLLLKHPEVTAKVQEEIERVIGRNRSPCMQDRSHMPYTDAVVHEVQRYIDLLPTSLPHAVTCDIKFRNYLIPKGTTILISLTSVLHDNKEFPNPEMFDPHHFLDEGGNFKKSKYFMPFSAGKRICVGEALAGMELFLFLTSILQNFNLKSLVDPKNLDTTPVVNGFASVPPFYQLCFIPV

[18] = Cmax in Sprague-Dawley rat at 10 mg/kg, po; format: ADME, organism-based; parameters: dose 10 mg/kg, route oral; details: in vivo; in short: as §2
[19] = molecular target: T4, Leukotriene B4 receptor 1; test: Antagonist activity at FLAG-tagged human BLT1 receptor expressed in HEK293 cells assessed as inhibition of LTB4-stimulated calcium mobilization preincubated for 10 mins before LTB4 challenge; format: functional, cell-based
[20] = Solubility of compound in small intestinal contents in the fed state at pH 5; format: ADME; in short: as §4
[21] = tested on: Neutrophil; test: Inhibition of LTB4-stimulated human neutrophils migration after 30 mins by using CyQuant GR fluorescent dye; format: functional, cell-based; details: Homo sapiens, Neutrophil, 0.5 h; read-out: IC50
In short: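 Human blood neutrophils (95-97% pure, isolated over Lympholyte-poly) at 5 × 10^6 cells/mL were preincubated with compound (3 × 10^-12 to 1 × 10^-6 M final) for 30 min at 37 C. Migration toward 100 ng/mL LTB4 across a polycarbonate membrane ran 90 min at 37 C. Migrated cells were lysed with CyQuant GR and read at 480/520 nm. IC50 was taken from a sigmoidal fit of % inhibition.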

[22] = Half life in Sprague-Dawley rat at 2.5 mg/kg, iv; format: ADME, organism-based; parameters: dose 2.5 mg/kg, route intravenous; details: in vivo

SMILES: O=C(O)CCCOc1cccc(CCCCCCOc2cc(-c3ccccc3)cc(-c3ccccc3)n2)c1CCC(=O)O
IC50 [1]: > 7500 nM | bioavailability [2]: 28% | IC50 [3]: > 7500 nM | Vd [4]: 0.3 L/kg | IC50 [5]: > 7500 nM | Tmax [6]: 2.3 h | IC50 [7]: > 3000 nM | Activity [8]: Active | solubility [9]: 16.5 µg/mL (≈ 28.4 µM) | IC50 [10]: 3060 nM | INH [11]: Not Active | IC50 [12]: > 7500 nM | half-life [13]: 2.9 h | IC50 [14]: 0.48 nM | clearance [15]: 7.53 mL/min/kg | Activity [16]: Active | IC50 [17]: > 12500 nM | Cmax [18]: 2110 nM | IC50 [19]: 205 nM | solubility [20]: 27.7 µg/mL (≈ 47.6 µM) | IC50 [21]: 1.8 nM | half-life [22]: 2.1 h

SMILES: O=C(O)CCCOc1cccc(CCCCCCOc2cc(-c3ccc4c(c3)OCCO4)cc(-c3ccc4c(c3)OCCO4)c2)c1CCC(=O)O
IC50 [14]: 140 nM

SMILES: O=C(O)CCCOc1cccc(CCCCCCOc2cc(-c3ccc(F)cc3)cc(-c3ccc(F)cc3)c2)c1CCC(=O)O
IC50 [14]: 8.5 nM

SMILES: O=C(O)CCCOc1cccc(CCCCCCOc2cc(-c3ccsc3)cc(-c3ccnc(Cl)c3)c2)c1CCC(=O)O
IC50 [14]: 0.57 nM

SMILES: O=C(O)CCCOc1cccc(CCCCCCOc2cc(-c3cncnc3)cc(-c3ccsc3)c2)c1CCC(=O)O
IC50 [14]: 0.39 nM | IC50 [21]: 20 nM

SMILES: O=C(O)CCCOc1cccc(CCCCCCOc2cc(-c3ccccc3)cc(-c3ccsc3)c2)c1CCC(=O)O
IC50 [14]: 0.36 nM | IC50 [21]: 0.2 nM

Now from value to compound:

IC50 [14]: 5.39 nM
SMILES: O=C(O)CCCOc1cccc(CCCCCCOc2cc(-c3ccc4c(c3)OCO4)cc(-c3ccc4c(c3)OCO4)c2)c1CCC(=O)O

IC50 [14]: 3.27 nM
SMILES: COc1ccc(-c2cc(OCCCCCCc3cccc(OCCCC(=O)O)c3CCC(=O)O)cc(-c3ccc4c(c3)OCO4)c2)cc1

IC50 [14]: 0.38 nM | IC50 [21]: 0.2 nM
SMILES: O=C(O)CCCOc1cccc(CCCCCCOc2cc(-c3cncnc3)cc(-c3ccc4c(c3)OCO4)c2)c1CCC(=O)O

IC50 [14]: 31.1 nM
SMILES: COc1ccc(-c2cc(OCCCCCCc3cccc(OCCCC(=O)O)c3CCC(=O)O)cc(-c3ccc(OC)cc3)c2)cc1

IC50 [14]: 0.58 nM | IC50 [21]: 0.7 nM
SMILES: O=C(O)CCCOc1cccc(CCCCCCOc2cc(-c3ccccc3)cc(-c3ccc4c(c3)OCO4)c2)c1CCC(=O)O
